Columns and labels:
[1] = molecular target: Aldo-keto reductase family 1 member B1 (Rattus norvegicus, UniProt P07943); assay: Compound was tested for its ability to inhibit crude aldose reductase obtained from rat lens
[2] = molecular target: Aldo-keto reductase family 1 member B1 (Rattus norvegicus) (UniProt P07943); assay: Compound was tested for its ability to inhibit crude aldose reductase obtained from rat lens at 100 uM concentration
Method in brief: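 Crude enzyme prepared from rat lens. Reaction at pH 6.2 in 0.1 M phosphate buffer with 0.104 mM NADPH and 1.5 mM DL-glyceraldehyde as substrate. NADPH consumption followed at 340 nm against a blank lacking substrate. Percent inhibition from rate versus substrate-only control. IC50 from linear regression of log dose-response using at least three concentrations, three replicates each, for compounds exceeding 50% inhibition at 100 μM.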

| IC50 [1] | inhibition [2] | Compound |
| --- | --- | --- |
| 50 µM |  | O=C(O)c1ccc(Nc2nc3ccccc3c(=O)[nH]2)cc1 |
|  | 22.4% | COc1cc2nc(NCc3ccccc3)nc(O)c2cc1OC |
| 57 µM |  | O=C(O)c1ccc(Nc2nc3ccccc3c(=O)[nH]2)cc1O |
|  | 3.9% | Oc1nc(NCc2ccccc2)nc2ccccc12 |
|  | 5.9% | Oc1nc(Nc2ccccc2)nc2ccccc12 |
|  | 17.4% | COc1cc2nc(Nc3ccccc3)nc(O)c2cc1OC |
| 75 µM |  | O=c1[nH]c(Nc2ccc(O)cc2)nc2ccccc12 |
|  | 42.6% | O=S(=O)(O)c1ccc(Nc2nc(O)c3ccccc3n2)cc1 |
| 34 µM |  | COc1cc2nc(Nc3ccc(C(=O)O)cc3)[nH]c(=O)c2cc1OC |

| Compound | IC50 [1] | inhibition [2] |
| --- | --- | --- |
| Cc1nc2ccccc2c(=O)n1-c1ccc(C(=O)O)cc1 | 214 µM |  |
